A selection: hits, their analogues and other compounds. The true share with any hit is near 3.9%.
tim10-1 inh – inhibits growth of tim10-1 mutant yeast. S. cerevisiae tim10-1 ts strain growth, BacTiter-Glo, 24 h. actives 2.2% (n = 330,000). inhibition, % at 20 µM;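 active = inhibition of at least 40%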;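 note: mutant grown at 25 °C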
TIM10 inh – inhibits growth of TIM10 yeast strain. inhibition, % at 10 µM. S. cerevisiae TIM10 strain growth, BacTiter-Glo luminescence, 24 h. actives 1.4% (n = 330,000);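 active = inhibition of 40% or more at the single tested concentration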;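 note: wild-type TIM10 isogenic control strain grown at permissive 25 °C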
CHOP UPR activ – apoptotic UPR (CHOP) activation. activation, % at 10 µM. actives 0.34% (n = 330,000). CHO-CHOP luciferase reporter, luminescence; percent of tunicamycin response over DMSO baseline;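 active = at 10 µM dose, activation of 40% or more, normalized to positive control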
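Dosing – one dose, 10 µM in 0.5% DMSO · System – CHO-CHOP cells, stable luciferase reporter of PERK-eIF2a-CHOP signalling · Input – 500 cells/well · Control set – tunicamycin 10 µg/mL final as positive, DMSO-only wells as negative · Timing – 6 h compound treatment, 37 °C · Measure – % activation vs tunicamycin · Technique – luminescence read with Steady-Glo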
tim23-1 inh – inhibits growth of tim23-1 mutant yeast; S. cerevisiae tim23-1 growth, BacTiter-Glo luminescence, 24 h; inhibition, % at 20 µM; actives 1.3% (n = 330,000);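 active = growth inhibition of the mutant yeast at or above 50%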;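 note: temperature-sensitive mutant grown at 25 °C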
XBP1 UPR activ – activators of adaptive arm of unfolded protein response (XBP1); CHO-XBP1 luciferase reporter, IRE1-XBP1 UPR activation, luminescence; percent of tunicamycin response, DMSO as zero; actives 0.33% (n = 330,000); activation, % at 20 µM;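 active = versus positive control, 20 µM dose yields 30% or more activation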
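Material: IRE1-XBP1 luciferase reporter CHO line / Quantity: one thousand reporter cells per well / Buffer or medium: F12 with 10% serum / Compound: 20 µM single concentration, DMSO 1% / Times: 6 h treatment, 37 °C / Detection: Steady-Glo luciferase glow luminescence, 10 min after reagent addition / Benchmarks: tunicamycin high, DMSO low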
TIM10 conf – TIM10 yeast growth inhibition, confirmed; S. cerevisiae tim10 strain growth, BacTiter-Glo luminescence, 24 h; shares compounds with TIM10 inh; inhibition, % at 10 µM; actives 63% (n = 4,600);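 active = inhibition of yeast growth at or above a set limit in either of two replicates at 10 µM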; note: this counterscreen used the strain with wild-type TIM10
Hits are given with their value; . = inactive; / = no result given.

SMILES | tim10-1 inh | TIM10 inh | CHOP UPR activ | tim23-1 inh | XBP1 UPR activ | TIM10 conf
Cc1cc(C)nc(SCc2ccc(C(=O)N/N=C3\CC(C)CC(C)(C)C3)cc2)n1 (centres undefined) | . | 40 | . | . | . | .
CCN(CCCNC(=O)Cn1ncc2c(=O)oc3ccccc3c21)c1cccc(C)c1 | . | . | . | . | . | /
O=C(CCc1ccccc1)NC(=S)Nc1cccc(Br)c1 | . | 48 | . | . | . | .
Cc1ccccc1/C=N/n1c(-c2ccccn2)n[nH]c1=S | . | . | . | . | . | /
Oc1ccc(/C=C/c2ccnc3ccccc23)cc1 | . | . | . | . | . | /
O=C(O)CCc1ccc(S(=O)(=O)Nc2ccccc2N2CCCCC2)cc1 | . | . | . | . | . | /
c1ccc(/N=C2\N=C(Nc3ccccn3)c3ccccc32)nc1 | . | 46 | . | . | . | .
O=C(Nc1ccccc1N1CCCCC1)c1ccc(-c2ccc(Cl)cc2)o1 | . | . | . | . | . | /
CC(C)Cc1nnc(NC(=O)CCC(=O)N2CC(C)CC(C)C2)s1 (centres undefined) | . | . | . | . | . | /
COC(C/C=C/[C@@H](O)[C@@H](C)OCc1ccccc1)OC | . | . | . | . | . | /
CC1(C)CC2CC(C)(CN2S(=O)(=O)c2ccccc2[N+](=O)[O-])C1 (centres undefined) | . | . | . | . | . | /
Cc1cccc(CSCCNC(=S)Nc2ccccc2)c1 | . | 48 | . | . | . | .
c1ccc(-n2nnnc2Sc2ncnc3sc4c(c23)CCCC4)cc1 | . | 43.9 | . | . | . | .
COc1ccc2cc3cc(C(=O)NCCCN4CCc5ccccc5C4)sc3nc2c1 | . | 63 | . | . | . | 54
COc1ccc(/C=C/C(=O)Nc2c(C)nn(C)c2C)cc1COc1ccc(Cl)cc1Br | . | . | . | . | . | /
CC(C)CNC(=S)NC(=O)c1ccc(Cl)cc1Cl | . | 55 | . | . | . | 52
CC(C)(C)C(=O)NC(=S)Nc1cc(C(F)(F)F)ccc1N1CCOCC1 | . | 47.6 | . | . | . | .
COc1ccc2[nH]c3c(c2c1)CCNC3c1ccc([N+](=O)[O-])o1 (centres undefined) | . | 41 | . | . | . | 54
Clc1nc(-c2ccccc2)cc(-c2ccc(Br)cc2)n1 | . | 42 | . | . | . | 33
COc1ccc(C(=O)NCC(=O)Nc2ccc(F)cc2)cc1OC | . | 50 | . | . | . | .
COc1ccccc1/C=C/C(=O)OCc1nc2ccccc2c(=O)[nH]1 | . | . | . | . | . | /
Cc1ccc(Sc2ccc(NC(=O)CCl)cc2)c(C)c1 | . | 59 | . | . | . | 43
CCCCn1c(CN2CCN(c3ccccc3)CC2)nc2c1c(=O)n(C)c(=O)n2C | . | . | . | . | . | /
Clc1ccc(-c2noc(CSc3nnc(Cc4cccs4)n3-c3ccccc3)n2)cc1 | . | 97 | . | . | . | .
O=S(=O)(Nc1cccc2c1ccc1cccn12)c1cccs1 | . | 45.2 | . | . | . | .
SMILES | tim10-1 inh | TIM10 inh | CHOP UPR activ | tim23-1 inh | XBP1 UPR activ | TIM10 conf
O=C(c1cc2cc(F)ccc2[nH]1)N1CCCC(Nc2ccc(F)cc2)C1 (centres undefined) | . | . | . | . | . | /
CC(Cc1ccccc1)N1C(=O)c2cccc([N+](=O)[O-])c2C1=O (centres undefined) | . | . | . | . | . | /
Cc1ccc(-c2csc(NC(=O)C3=NN(c4ccccc4)C(=O)CC3)n2)cc1 | . | 40 | . | . | . | 33
O=C(Nc1ccc(N2CCOCC2)cc1)c1cc(-n2cnnc2)ccc1Cl | . | 96 | . | . | . | .
O=[N+]([O-])c1cccc(-c2nnc3ccccn23)c1 | . | . | . | . | . | /
COc1ccc(C(=O)NCc2nnc(SCC(=O)N3CCCC3)o2)cc1 | . | . | . | . | . | /
CC(C)N1CCc2c(sc(NC(=O)c3nc4ccccc4s3)c2C(N)=O)C1 | . | 43.9 | . | . | . | .
C=CCn1c(-c2cc(-c3ccccc3)sc2N)n[nH]c1=S | . | 48 | . | . | . | .
Cc1ccccc1NS(=O)(=O)c1ccc(NC(=O)CSCc2ccc(Br)cc2)cc1 | . | 41 | . | . | . | .
COc1ccc(NC(=O)CN2CCN(c3c(C)cccc3C)CC2)cc1 | . | . | . | . | . | /
COc1ccc2nc3sc(C(=O)NCCN4CCc5ccccc5C4)cc3cc2c1 | . | 75 | . | . | . | 80
Cc1ccc(/C(C#N)=C\c2ccc(N3CCOCC3)o2)cc1 | . | . | . | . | . | /
CC1/C(=N/O)C(CN(C)C)C2CC1C2(C)C (centres undefined) | . | . | . | . | . | /
COc1ccc2cc(C(=O)C3CCCN(C(=O)C4=NN(C)C(=O)CC4)C3)ccc2c1 (centres undefined) | . | . | . | . | . | /
CCOC(=O)c1sc(=NC(=O)c2cccs2)n(C)c1C | . | 58.7 | . | . | . | 46.4
N=C1SC(CC(=O)Nc2ccc([N+](=O)[O-])cc2)C(=O)N1c1ccccc1 (centres undefined) | . | 57.4 | . | . | . | .
O=C(Nc1ccc(S(=O)(=O)N2CCCCCC2)cc1)c1ccc(Br)o1 | . | 56 | . | . | . | 50
COc1ncnc2c1oc1nc(CC(C)C)c3c(c12)CC(C)(C)OC3 | . | . | . | . | . | /
NS(=O)(=O)c1ccc(CNC(=O)Cn2nc(C(F)F)cc2C(F)F)cc1 | . | . | . | . | . | /
CCn1c(SCC(=O)N/N=C/c2ccc(OC)c(OC)c2)nc2ccccc21 | . | . | . | . | . | /
Cc1cc(N=Cc2c(O)n(-c3ccc4c(c3)OCO4)c(=O)c3ccccc23)ccn1 | . | 53 | . | . | . | 36
CCCN(C(=O)Cn1ncc2c(=O)oc3ccccc3c21)c1cccc(C)c1 | . | 41 | . | . | . | .
Cc1noc(C(=O)Nc2ccc3c(c2)OCO3)c1Cl | . | 96.9 | . | . | . | .
COc1ccc(NC(=O)c2cc3n(n2)C(C(F)(F)F)CC(c2ccc4c(c2)OCO4)N3)cc1OC (centres undefined) | . | 41 | . | . | . | 35
CCN1C(=O)c2cccc3c(S(=O)(=O)N(C(C)=O)c4ccc(OC(C)=O)cc4)ccc1c23 | . | . | . | . | . | /
SMILES | tim10-1 inh | TIM10 inh | CHOP UPR activ | tim23-1 inh | XBP1 UPR activ | TIM10 conf
CC(C)COP(=O)(OCC(C)C)C(Nc1ccccc1)c1ccccc1 (centres undefined) | . | 40.8 | . | . | . | 34.1
CCOc1ccc(N(C)S(=O)(=O)c2c[nH]c(C(=O)OC)c2)cc1 | . | . | . | . | . | /
CC12CCC(c3nnc(SCC(=O)Nc4cccc5ccccc45)nc31)C2(C)C (centres undefined) | . | 46.1 | . | . | . | .
C=CCNC(=S)N/N=C/c1ccc(-c2ccc(OC)cc2)o1 | . | 41.6 | . | . | . | 36.4
Cc1cccc(CCNS(=O)(=O)c2ccc3c(c2)NC(=O)CS3)c1 | . | . | . | . | . | /
Cc1ccc(S(=O)(=O)N2CCN(C(=O)c3cc4c(s3)CCCC4)CC2)c(C)c1 | . | . | . | . | . | /
